Legend:
Mus musculus [1] = species: Mus musculus; experiment: animal or person; conditions: po, 2 h, read-out: INH
Mus musculus [2] = experiment: Analgesic activity in mouse model of acetic-acid-induced writhing assessed as inhibition of writhing numbers at 70 mg/kg, po pretreated with compound followed by acetic acid challenge and measured after 30 mins relative to control; format: functional; conditions: 0.5 h
In short: (§1)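 Acetic acid writhing in mice. Oral dosing (70 mg/kg test compounds or limonin; 200 mg/kg aspirin); vehicle controls got 0.5% CMC-Na. 30 min later 0.6% acetic acid, 10 ml/kg i.p. Each animal held in its own box and observed for 15 min; writhing and stretching counted; result as percent change from vehicle writhing controls.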

Mus musculus [3] = experiment: Antiinflammatory activity in mouse model of xylene-induced ear swelling assessed as inhibition of swelling by measuring weight of the ear at 100 mg/kg, ig pretreated for 90 mins followed by xylene challenge and measured after 30 mins relative to control; format: functional; conditions: po, 2 h, time 120 min
In short: (§2)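 Xylene ear swelling in mice. Test compounds 100 mg/kg i.g., naproxen 150 mg/kg i.g., all suspended in 0.5% CMC-Na; vehicle group got CMC-Na alone. 90 min after dosing, 25 ul xylene applied to both surfaces of right ear; left ear unstimulated. Killed 30 min later; 8 mm punches from both ears weighed; swelling taken against left ear weight.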

Mus musculus [4] = experiment: Antiinflammatory activity in ICR mouse model of carrageenan-induced paw edema assessed as paw edema inhibition rate at 50 mg/kg, ig pretreated with compound followed by carrageenan challenge and measured after 4 hrs post-treatment by dial thickness gage; format: functional; conditions: po
In short: (§3)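 ICR male mice, 8 per group, randomized, acclimated at least one week, 12 h light/dark, 22 ± 1 °C. Dosed intragastrically at 25, 50 or 100 mg/kg; indomethacin 22 mg/kg i.g. as reference; olive oil as vehicle. 30 min later, 1% fresh carrageenan in saline injected subplantar into right hind paw. Paw thickness read by dial gauge before injection and at 1, 2, 3 and 4 h; percent increase over pre-injection value.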

Mus musculus [5] = experiment: Antiinflammatory activity in ICR mouse model of carrageenan-induced paw edema assessed as paw edema inhibition rate at 100 mg/kg, po pretreated with compound followed by carrageenan challenge and measured after 2 hrs post-treatment by dial thickness gage; format: functional
In short: as §3

Mus musculus [6] = experiment: Antiinflammatory activity in ICR mouse model of carrageenan-induced paw edema assessed as paw edema inhibition rate at 50 mg/kg, po pretreated with compound followed by carrageenan challenge and measured after 3 hrs post-treatment by dial thickness gage; format: functional
In short: as §3

Mus musculus [7] = experiment: Antiinflammatory activity in ICR mouse model of carrageenan-induced paw edema assessed as paw edema inhibition rate at 25 mg/kg, po pretreated with compound followed by carrageenan challenge and measured after 4 hrs post-treatment by dial thickness gage; format: functional; conditions: 2 h, dose mg/kg 25-100
In short: as §3

Mus musculus [8] = experiment: Antiinflammatory activity in ICR mouse model of carrageenan-induced paw edema assessed as paw edema inhibition rate at 100 mg/kg, po pretreated with compound followed by carrageenan challenge and measured after 3 hrs post-treatment by dial thickness gage; format: functional
In short: as §3

Mus musculus [9] = experiment: Antiinflammatory activity in ICR mouse model of carrageenan-induced paw edema assessed as paw edema inhibition rate at 100 mg/kg, po pretreated with compound followed by carrageenan challenge and measured after 4 hrs post-treatment by dial thickness gage; format: functional
In short: as §3

Mus musculus [10] = experiment: Antiinflammatory activity in ICR mouse model of carrageenan-induced paw edema assessed as paw edema inhibition rate at 25 mg/kg, po pretreated with compound followed by carrageenan challenge and measured after 1 hr post-treatment by dial thickness gage; format: functional
In short: as §3

Mus musculus [11] = experiment: Antiinflammatory activity in ICR mouse model of carrageenan-induced paw edema assessed as paw edema inhibition rate at 50 mg/kg, po pretreated with compound followed by carrageenan challenge and measured after 2 hrs post-treatment by dial thickness gage; format: functional
In short: as §3

Mus musculus [12] = experiment: Antiinflammatory activity in ICR mouse model of carrageenan-induced paw edema assessed as paw edema inhibition rate at 25 mg/kg, po pretreated with compound followed by carrageenan challenge and measured after 3 hrs post-treatment by dial thickness gage; format: functional
In short: as §3

Mus musculus [13] = experiment: Antiinflammatory activity in ICR mouse model of carrageenan-induced paw edema assessed as paw edema inhibition rate at 100 mg/kg, po pretreated with compound followed by carrageenan challenge and measured after 1 hr post-treatment by dial thickness gage; format: functional
In short: as §3

Mus musculus [14] = experiment: Antiinflammatory activity in ICR mouse model of carrageenan-induced paw edema assessed as paw edema inhibition rate at 50 mg/kg, po pretreated with compound followed by carrageenan challenge and measured after 1 hr post-treatment by dial thickness gage; format: functional
In short: as §3

Mus musculus [15] = experiment: Antiinflammatory activity in ICR mouse model of carrageenan-induced paw edema assessed as paw edema inhibition rate at 25 mg/kg, po pretreated with compound followed by carrageenan challenge and measured after 2 hrs post-treatment by dial thickness gage; format: functional
In short: as §3

Mus musculus [16] = experiment: Antiinflammatory activity in po dosed ICR mouse model of carrageenan-induced paw edema assessed as paw edema inhibition rate pretreated with compound followed by carrageenan challenge and measured after 4 hrs post-treatment by dial thickness gage; format: functional, organism-based; conditions: dose mg/kg 25-100, time 4.0 hrs
In short: as §3

Mus musculus [17] = experiment: Antiinflammatory activity in ICR mouse model of carrageenan-induced paw edema assessed as paw edema inhibition rate at 22 mg/kg, po pretreated with compound followed by carrageenan challenge and measured after 2 hrs post-treatment by dial thickness gage; format: functional
In short: as §3

Mus musculus [18] = experiment: Antiinflammatory activity in ICR mouse model of carrageenan-induced paw edema assessed as paw edema inhibition rate at 22 mg/kg, po pretreated with compound followed by carrageenan challenge and measured after 3 hrs post-treatment by dial thickness gage; format: functional
In short: as §3

Mus musculus [19] = experiment: Antiinflammatory activity in ICR mouse model of carrageenan-induced paw edema assessed as paw edema inhibition rate at 22 mg/kg, po pretreated with compound followed by carrageenan challenge and measured after 1 hr post-treatment by dial thickness gage; format: functional
In short: as §3

Mus musculus [20] = experiment: Antiinflammatory activity in ICR mouse model of carrageenan-induced paw edema assessed as paw edema inhibition rate at 22 mg/kg, po pretreated with compound followed by carrageenan challenge and measured after 4 hrs post-treatment by dial thickness gage; format: functional
In short: as §3

Mus musculus [21] = experiment: Antiinflammatory activity in mouse model of xylene-induced ear swelling assessed as inhibition of swelling by measuring weight of the ear at 100 mg/kg, ig pretreated for 90 mins followed by xylene challenge and measured after 30 mins relative to deoxy-limonin; format: functional; conditions: time 120 min, 2 h
In short: as §2

Mus musculus [22] = experiment: Analgesic activity in mouse model of acetic-acid-induced writhing assessed as inhibition of writhing numbers at 200 mg/kg, po pretreated with compound followed by acetic acid challenge and measured after 30 mins relative to control; format: functional; conditions: 0.5 h
In short: as §1

COc1ccc2cc([C@H](C)C(=O)O)ccc2c1 [NAPROXEN]
inhibition in vivo at 150 mg/kg (Mus musculus [1]): 25%

CC1(C)OC(CCNCCc2ccc(F)cc2)C2(CO)[C@H]3CC[C@]4(C)C(=CC(=O)O[C@H]4c4ccoc4)[C@]3(C)C(=O)C[C@@H]12 (stereo partly drawn)
inhibition in vivo at 70 mg/kg (Mus musculus [2]): 30.1% | inhibition in vivo at 100 mg/kg (Mus musculus [3]): 30%

COc1ccc(CCNCCC2OC(C)(C)[C@@H]3CC(=O)[C@]4(C)[C@H](CC[C@@]5(C)[C@H](c6ccoc6)OC(=O)[C@H]6O[C@]654)C23CO)cc1OC (stereo partly drawn)
inhibition in vivo at 70 mg/kg (Mus musculus [2]): 11.2% | inhibition in vivo at 100 mg/kg (Mus musculus [3]): 26.7%

COc1ccc(CN2CCC3OC(C)(C)[C@@H]4CC(=O)[C@@]5(C)C6=CC(=O)O[C@@H](c7ccoc7)[C@]6(C)CC[C@@H]5C34C2)cc1 (stereo partly drawn)
inhibition in vivo at 70 mg/kg (Mus musculus [2]): 40% | inhibition in vivo at 100 mg/kg (Mus musculus [3]): 32.5%

COc1ccc(CNCCC2OC(C)(C)[C@@H]3CC(=O)[C@]4(C)[C@H](CC[C@@]5(C)[C@H](c6ccoc6)OC(=O)[C@H]6O[C@]654)C23CO)cc1 (stereo partly drawn)
inhibition in vivo at 50 mg/kg (Mus musculus [4]): 15.6% | inhibition in vivo at 70 mg/kg (Mus musculus [2]): 81.5% | inhibition in vivo at 100 mg/kg (Mus musculus [5]): 62% | inhibition in vivo at 50 mg/kg (Mus musculus [6]): 17.5% | inhibition in vivo at 25 mg/kg (Mus musculus [7]): 5.75% | inhibition in vivo at 100 mg/kg (Mus musculus [8]): 41.4% | inhibition in vivo at 100 mg/kg (Mus musculus [9]): 32% | inhibition in vivo at 100 mg/kg (Mus musculus [3]): 27.3% | inhibition in vivo at 25 mg/kg (Mus musculus [10]): 43.4% | inhibition in vivo at 50 mg/kg (Mus musculus [11]): 33.3% | inhibition in vivo at 25 mg/kg (Mus musculus [12]): 9.77% | inhibition in vivo at 100 mg/kg (Mus musculus [13]): 54.5% | inhibition in vivo at 50 mg/kg (Mus musculus [14]): 44.6% | inhibition in vivo at 25 mg/kg (Mus musculus [15]): 24.6% | inhibition (Mus musculus [16]): Dose-dependent effect

CC1(C)OC(CCNCc2ccc(F)cc2)C2(CO)[C@H]3CC[C@]4(C)C(=CC(=O)O[C@H]4c4ccoc4)[C@]3(C)C(=O)C[C@@H]12 (stereo partly drawn)
inhibition in vivo at 70 mg/kg (Mus musculus [2]): 37% | inhibition in vivo at 100 mg/kg (Mus musculus [3]): 29.5%

COc1ccc2c(c1)c(CC(=O)O)c(C)n2C(=O)c1ccc(Cl)cc1 [INDOMETHACIN]
inhibition in vivo at 22 mg/kg (Mus musculus [17]): 60% | inhibition in vivo at 22 mg/kg (Mus musculus [18]): 64.9% | inhibition in vivo at 22 mg/kg (Mus musculus [19]): 47.5% | inhibition in vivo at 22 mg/kg (Mus musculus [20]): 64.8%

COc1ccc(CCNCCC2OC(C)(C)[C@@H]3CC(=O)[C@@]4(C)C5=CC(=O)O[C@@H](c6ccoc6)[C@]5(C)CC[C@@H]4C23CO)cc1OC (stereo partly drawn)
inhibition in vivo at 70 mg/kg (Mus musculus [2]): 52.6% | inhibition in vivo at 100 mg/kg (Mus musculus [3]): 37.9%

CC1(C)OC(CCNCCc2ccc(F)cc2)C2(CO)[C@H]3CC[C@@]4(C)[C@H](c5ccoc5)OC(=O)[C@H]5O[C@]54[C@]3(C)C(=O)C[C@@H]12 (stereo partly drawn)
inhibition in vivo at 70 mg/kg (Mus musculus [2]): 55.8% | inhibition in vivo at 100 mg/kg (Mus musculus [3]): 16.1%

COc1cccc(CCNCCC2OC(C)(C)[C@@H]3CC(=O)[C@@]4(C)C5=CC(=O)O[C@@H](c6ccoc6)[C@]5(C)CC[C@@H]4C23CO)c1 (stereo partly drawn)
inhibition in vivo at 70 mg/kg (Mus musculus [2]): 52.6% | inhibition in vivo at 100 mg/kg (Mus musculus [5]): 65.3% | inhibition in vivo at 50 mg/kg (Mus musculus [6]): 24.1% | inhibition in vivo at 25 mg/kg (Mus musculus [7]): 5.43% | inhibition in vivo at 100 mg/kg (Mus musculus [8]): 35.3% | inhibition in vivo at 100 mg/kg (Mus musculus [9]): 27.5% | inhibition in vivo at 100 mg/kg (Mus musculus [3]): 51.5% | inhibition in vivo at 25 mg/kg (Mus musculus [10]): 51.5% | inhibition in vivo at 50 mg/kg (Mus musculus [11]): 27.3% | inhibition in vivo at 25 mg/kg (Mus musculus [12]): 12% | inhibition in vivo at 100 mg/kg (Mus musculus [13]): 59.8% | inhibition in vivo at 50 mg/kg (Mus musculus [14]): 55.6% | inhibition in vivo at 25 mg/kg (Mus musculus [15]): 17.6% | fold change (FC) (Mus musculus [21]): 5 | inhibition (Mus musculus [16]): Dose-dependent effect

CC1(C)O[C@H]2CC(=O)OC[C@@]23[C@H]1CC(=O)[C@@]1(C)C2=CC(=O)O[C@@H](c4ccoc4)[C@]2(C)CC[C@@H]13
inhibition in vivo at 70 mg/kg (Mus musculus [2]): 22.6% | inhibition in vivo at 100 mg/kg (Mus musculus [3]): 11.2%

CC(=O)Oc1ccccc1C(=O)O [ASPIRIN]
inhibition in vivo at 200 mg/kg (Mus musculus [22]): 51.5%

CC1(C)OC(CCNCc2ccc(F)cc2)C2(CO)[C@H]3CC[C@@]4(C)[C@H](c5ccoc5)OC(=O)[C@H]5O[C@]54[C@]3(C)C(=O)C[C@@H]12 (stereo partly drawn)
inhibition in vivo at 70 mg/kg (Mus musculus [2]): 63.8% | inhibition in vivo at 100 mg/kg (Mus musculus [3]): 27.4%

COc1cccc(CCNCCC2OC(C)(C)[C@@H]3CC(=O)[C@]4(C)[C@H](CC[C@@]5(C)[C@H](c6ccoc6)OC(=O)[C@H]6O[C@]654)C23CO)c1 (stereo partly drawn)
inhibition in vivo at 70 mg/kg (Mus musculus [2]): 58.7% | inhibition in vivo at 100 mg/kg (Mus musculus [3]): 17%

CC1(C)OC2CCN(Cc3ccc(F)cc3)CC23[C@H]2CC[C@]4(C)C(=CC(=O)O[C@H]4c4ccoc4)[C@]2(C)C(=O)C[C@@H]13 (stereo partly drawn)
inhibition in vivo at 70 mg/kg (Mus musculus [2]): 40.3% | inhibition in vivo at 100 mg/kg (Mus musculus [3]): 28%

CC1(C)O[C@H]2CC(=O)OC[C@]23[C@H]2CC[C@@]4(C)[C@H](c5ccoc5)OC(=O)[C@H]5O[C@]54[C@]2(C)C(=O)C[C@@H]13 [LIMONIN]
inhibition in vivo at 70 mg/kg (Mus musculus [2]): 44.2% | inhibition in vivo at 50 mg/kg (Mus musculus [6]): 26.3% | inhibition in vivo at 100 mg/kg (Mus musculus [3]): 14.4% | inhibition in vivo at 50 mg/kg (Mus musculus [11]): 22% | inhibition in vivo at 50 mg/kg (Mus musculus [14]): 57.3%

COc1ccc(CNCCC2OC(C)(C)[C@@H]3CC(=O)[C@@]4(C)C5=CC(=O)O[C@@H](c6ccoc6)[C@]5(C)CC[C@@H]4C23CO)cc1 (stereo partly drawn)
inhibition in vivo at 70 mg/kg (Mus musculus [2]): 29.7% | inhibition in vivo at 100 mg/kg (Mus musculus [3]): 24.8%
